Only some compounds are listed: those with a hit (about 3.5% of all), similar ones and a draw of the others.
MEKK2wt PB1 HTS – raises or lowers MEK5 binding to wildtype human MEKK2 PB1 domain | bead flow cytometry, Alexa488-MEK5 binding to MEKK2 WT; actives lie on both sides | binding response (% of control), % at 10 µM | actives 1.1% (n = 290,000) | Q9Y2U5; in the data active = binding response below about 67% or above about 130%
MEKK2 mut-MEK5 – signal of MEK5 binding to mutant human MEKK2 PB1 domain. bead flow cytometry, Alexa488-MEK5 binding to MEKK2 mutant. AID 1530. actives 0.35% (n = 290,000). percent response, % at 10 µM; in the data active = percent response above about 24%, passing the limit was not always enough
MEKK3 PB1 HTS – modulators (inhibitors or enhancers) of MEK5 binding to human MEKK3 PB1 domain. Q99759. bead-based flow cytometry, Alexa488-MEK5 binding to MEKK3; actives lie on both sides; 0 = blocked by unlabeled MEK5, 100 = vehicle. binding response (% of control), % at 10 µM. actives 1.4% (n = 290,000). AID 1529;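 active = binding response more than 3 SD above or below the average of its plate-row segment, actives on both sides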;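 also: Alexa488 bead fluorescence after subtracting the streptavidin-only scavenger bead signal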
WT yeast gro inh – growth inhibition of WT yeast, mitochondrial fusion screen | AID 1362 | actives 2.1% (n = 190,000) | mitochondrial fusion phenotypic screen, WT strain | inhibition, % at 10 µM; in the data active = inhibition above about 58%; tested in S. cerevisiae
ABCG2 block – blocks JC-1 efflux by human ABCG2 transporter | IgMXP3 cells, flow cytometry | inhibition, % at 6.6 µM | actives 0.1% (n = 190,000);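 active = inhibition above 80%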
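Assay system – ABCG2 IgMXP3 and barcoded ABCB1 CCRF-Adr cell mix · Input – 3 million cells/mL in well · Reagent – JC-1 fluorescent substrate · Compound – single test compound dose, 6.6 µM final · Timing – 10 min exposure at 25 °C with rotation, no wash · Detection – flow cytometry of retained JC-1 fluorescence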
ABCB1 inh – human ABCB1 inhibition, ABCG2 as counter-screen; P08183; AID 1326; inhibition, % at 6.6 µM; CCRF-Adr cells, JC-1 efflux, flow cytometry; actives 0.067% (n = 190,000); in the data active = inhibition above about 40%;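 also: higher value means more JC-1 retained so stronger ABCB1 efflux block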
Target sequence (P08183 whole entry, looked up): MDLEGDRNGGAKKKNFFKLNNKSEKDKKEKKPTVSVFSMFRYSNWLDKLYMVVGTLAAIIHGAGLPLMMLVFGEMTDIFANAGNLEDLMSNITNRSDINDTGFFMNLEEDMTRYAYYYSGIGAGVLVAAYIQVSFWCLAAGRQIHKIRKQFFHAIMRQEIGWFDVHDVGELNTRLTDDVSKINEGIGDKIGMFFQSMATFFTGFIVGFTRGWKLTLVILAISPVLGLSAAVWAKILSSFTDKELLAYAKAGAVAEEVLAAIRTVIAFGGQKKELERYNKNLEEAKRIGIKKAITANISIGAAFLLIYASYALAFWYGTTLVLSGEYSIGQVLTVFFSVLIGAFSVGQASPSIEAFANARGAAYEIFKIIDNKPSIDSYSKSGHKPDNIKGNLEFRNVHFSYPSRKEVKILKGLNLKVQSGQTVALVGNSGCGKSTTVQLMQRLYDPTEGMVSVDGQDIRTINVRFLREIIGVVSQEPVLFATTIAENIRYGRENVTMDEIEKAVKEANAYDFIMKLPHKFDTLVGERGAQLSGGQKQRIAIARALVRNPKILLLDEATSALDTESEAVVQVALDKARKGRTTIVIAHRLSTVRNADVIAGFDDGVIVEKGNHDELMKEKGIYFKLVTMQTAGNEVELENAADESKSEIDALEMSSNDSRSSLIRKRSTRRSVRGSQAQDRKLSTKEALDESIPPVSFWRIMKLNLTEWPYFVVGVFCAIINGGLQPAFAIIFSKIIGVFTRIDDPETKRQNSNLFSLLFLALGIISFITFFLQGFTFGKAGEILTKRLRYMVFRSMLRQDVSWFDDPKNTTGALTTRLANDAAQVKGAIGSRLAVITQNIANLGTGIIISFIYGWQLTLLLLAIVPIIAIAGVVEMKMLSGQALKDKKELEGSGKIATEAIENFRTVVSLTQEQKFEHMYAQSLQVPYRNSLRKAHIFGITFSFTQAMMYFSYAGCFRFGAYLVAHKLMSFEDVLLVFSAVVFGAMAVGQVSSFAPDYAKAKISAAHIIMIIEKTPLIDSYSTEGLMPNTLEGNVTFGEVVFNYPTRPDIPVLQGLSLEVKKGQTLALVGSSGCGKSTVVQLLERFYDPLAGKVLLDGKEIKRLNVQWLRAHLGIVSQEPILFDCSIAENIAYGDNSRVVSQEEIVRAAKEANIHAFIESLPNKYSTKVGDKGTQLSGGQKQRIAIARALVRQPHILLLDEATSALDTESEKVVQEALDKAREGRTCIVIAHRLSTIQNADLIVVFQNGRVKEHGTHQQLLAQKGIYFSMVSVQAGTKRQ
MEKK2wt confirm – raises or lowers MEK5 binding to wildtype human MEKK2, retest. bead flow cytometry, Alexa488-MEK5 binding to MEKK2 WT; actives lie on both sides. AID 1892. binding response (% of control), % at 10 µM. shares compounds with MEKK3 PB1 HTS. actives 2.4% (n = 5,900); in the data active = binding response below about 16% or above about 210%; inactive = in between
MEKK2mut confirm – signal of MEK5 binding to mutant human MEKK2, retest. bead flow cytometry, Alexa488-MEK5 binding to MEKK2 mutant. shares compounds with MEKK3 PB1 HTS. percent response, % at 10 µM. actives 2% (n = 5,900); in the data active = percent response mostly above about 71%, no sharp cut-off; inactive = mostly below about 38%;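 also: higher means compound restores mutant binding toward wildtype level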
MEKK3 confirm – confirmation of inhibitors of MEK5 binding to human MEKK3 | shares compounds with MEKK3 PB1 HTS | AID 1894 | bead flow cytometry, Alexa488-MEK5 binding to MEKK3; hits give low values | actives 1.8% (n = 5,900) | binding response (% of control), % at 10 µM;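 active = binding response below 72% of control, or above a set upper limit, though filed actives all read lower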;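 also: lower values mean stronger disruption of MEK5 binding to MEKK3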
A number is an active result; 0 = inactive; - = not tested or not shown; [ ] = dose if it differs, or a comment.

SMILES	MEKK2wt PB1 HTS	MEKK2 mut-MEK5	MEKK3 PB1 HTS	WT yeast gro inh	ABCG2 block	ABCB1 inh	MEKK2wt confirm	MEKK2mut confirm	MEKK3 confirm
CCCC[C@@H]1C[C@H]1[C@@H](NC(=O)c1ccco1)c1ccccc1C(F)(F)F	0	0	0	-	-	-	-	-	-
CCn1c(CNC(=O)c2ccco2)nnc1SCC(=O)Nc1ccccc1Cl	0	0	0	-	-	-	-	-	-
Cc1ccc(S(=O)(=O)N(CC(=O)Nc2ccc(Cl)c([N+](=O)[O-])c2)C2CCCCC2)cc1	146	0	0	0	0	0	0	0	0
COc1ccc(NC(=O)COc2nsnc2N2CCCCC2)cc1	44[inhibitor]	0	27[inhibitor]	0	0	0	0	0	0
O=C(O)C1CCCN1C(=O)NC1CCCCC1 (stereo not drawn)	0	0	0	-	-	-	-	-	-
COCCCNC(=O)CN(Cc1ccccc1)S(=O)(=O)c1ccccc1	0	27.0	0	-	-	-	0	0	0
O=C(NCCc1ccc(Cl)cc1Cl)c1cncc(Br)c1	0	0	0	-	-	-	-	-	-
Fc1cccc(Oc2nc3ccccc3n3cccc23)c1	0	0	0	0	0	0	-	-	-
Cc1ccc(C(=O)Nc2ccc(NC(=O)c3ccc(C)o3)cc2)o1	0	0	0	-	-	-	-	-	-
COc1cc(O)c(C(CCN2CCN(c3ccccc3)CC2)c2ccc(N(C)C)cc2)c(OC)c1 (stereo not drawn)	151.0	0	0	-	-	-	0	0	0
CS(=O)(=O)N1CCN(C(=O)Cc2cccs2)CC1	0	0	63[inhibitor]	0	0	0	0	0	0
CCOC(=O)c1ccc(NC(=S)N(CCCN2CCCC(C)C2)Cc2cccs2)cc1 (stereo not drawn)	142	0	0	0	0	0	0	0	0
COc1ccc(N(C(C)=O)S(=O)(=O)c2cccs2)cc1	0	0	0	0	0	0	-	-	-
Cc1ccc(NC(=S)N/N=C2\CC(C)(C)Oc3ccc(O)cc32)cc1	0	0	0	0	0	0	-	-	-
CCOC(=O)N1CCN(C(=O)CSc2nc(-c3cccc(C)c3)ns2)CC1	134	0	147	0	0	0	0	0	0
CCN1CCN(Cc2ccc(NC(=O)c3ccc(C)c(NC(=O)c4cccc5[nH]ccc45)c3)cc2C(F)(F)F)CC1	0	74	0	-	-	-	0	0	0
O/N=C/c1ccc(-c2cc(Cl)ccc2Cl)o1	0	0	0	0	0	0	-	-	-
Clc1ccccc1-c1nc2ccccc2c2nc3ccccc3n12	0	0	134	0	0	0	0	0	0
COc1ccc(/C=N/NC(=O)c2nc(-c3ccccc3)n(-c3ccccc3)n2)cc1OC	0	0	151	0	0	0	0	0	0
CCOc1ccc2nc(N(CCCN(C)C)C(=O)c3ccc(S(=O)(=O)N4CCc5ccccc5C4)cc3)sc2c1	168.0	0	0	-	-	-	0	0	0
CCN(CC)S(=O)(=O)c1ccc(N2CCc3cc(OC)c(OC)cc3C2)nc1	0	0	0	-	-	-	-	-	-
CCCN1CCN(CCCNC(=O)c2cc3c(s2)-c2c(C)cccc2OC3)CC1	0	0	0	-	-	-	-	-	-
NCCSc1c(-c2ccc(F)cc2)[nH]c2ccccc12	0	0	0	-	-	-	-	-	-
COc1cc(/C=N/Nc2ccc(Cl)cc2)ccc1OC(=O)c1cccs1	0	0	46[inhibitor]	0	0	0	0	0	0
Cc1nn(C)cc1-c1cc(C(=O)O)c2ccccc2n1	23[inhibitor]	0	65[inhibitor]	0	0	0	0	0	0
SMILES	MEKK2wt PB1 HTS	MEKK2 mut-MEK5	MEKK3 PB1 HTS	WT yeast gro inh	ABCG2 block	ABCB1 inh	MEKK2wt confirm	MEKK2mut confirm	MEKK3 confirm
COc1ccc(C(=O)Nc2ccc3nc(N4CCN(C)CC4)cc(C)c3c2)c(OC)c1	156.0	24.0	0	-	-	-	0	0	0
C=CCN(CC=C)S(=O)(=O)c1ccc2nsnc2c1	0	0	0	0	0	0	-	-	-
CCOc1ccccc1N(CC(=O)NC1CCCCC1)S(C)(=O)=O	0	0	74.0[inhibitor]	0	0	0	0	0	0
COc1ccccc1OCc1ccc(C(=O)c2ccccc2)cc1	0	0	0	-	-	-	-	-	-
Cc1cccc(NC(=S)NCCc2c[nH]c3ccccc23)c1	0	0	128.0	0	0	0	0	0	0
CCN1CCc2nc(NC(=O)Cc3ccc4c(c3)OCCO4)sc2C1	140	0	0	0	0	0	0	0	0
Cc1ccc(-c2cc(C(=O)Nc3ccc(S(=O)(=O)N4CC(C)OC(C)C4)cc3)[nH]n2)c(O)c1 (stereo not drawn)	0	0	0	-	-	-	-	-	-
O=C1NCC(COc2ccc(Cl)cc2)O1 (stereo not drawn)	0	0	0	0	0	0	-	-	-
Cc1cccc(N2CCN(C(=S)NCCc3ccccc3)CC2)c1C	0	0	0	0	0	0	-	-	-
Cc1ccc(CNS(=O)(=O)c2ccc3c(c2)NC(=O)C(C)S3)cc1 (stereo not drawn)	0	0	0	-	-	-	-	-	-
CCN(CC)CCN(C(=O)C1=COCCO1)c1nc2cc(C)cc(C)c2s1	0	0	0	-	-	-	-	-	-
NCCSc1c(-c2ccc(Cl)cc2)[nH]c2ccccc12	171	51	0	-	-	-	0	0	0
Cc1cc(C)cc(NC(=O)CN2CCC(NC(=O)c3ccccc3F)CC2)c1	135.0	0	0	-	-	-	0	0	0
CCC(C)(C)NC(=O)C(c1cccnc1)N(C(=O)c1csnn1)c1ccccc1 (stereo not drawn)	0	0	0	0	0	0	-	-	-
[O-][n+]1onc2c1CCc1c-2nc(-c2ccccc2)n1OCc1ccccc1	0	0	0	0	0	0	-	-	-
O=C1/C(=C/c2ccncc2)CCc2ccccc21	0	0	0	-	-	-	-	-	-
CCN1CCN(c2cc(C)c3cc(NC(=O)c4ccc(OC)c(OC)c4)ccc3n2)CC1	0	30.0	0	0	0	0	0	0	0
COC(=O)c1ccccc1NC(=S)N1CCN(c2ccccc2)CC1	0	0	0	-	-	-	-	-	-
NNC(=O)[C@H]1C[C@@H]1c1ccccc1	0	0	152	0	0	0	0	0	0
Cc1ccc2nc(SCc3nnc(-c4ccccc4Br)o3)[nH]c2c1	0	0	0	0	0	0	-	-	-
